# Legend:
# [1] = system: ATP production in MDCK-MDR1 cells; assay: ATP assay; type: cell-based; settings: 20 mM HEPES in culture medium
# Procedure, shortened: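 MDCK-MDR1 cells grown in DMEM with 10% heat-inactivated calf serum at 37 °C, 5% CO2, in 96-well plates for 6–7 days to full confluence, in medium without HEPES (Set 1) or with 20 mM HEPES (Set 2). Cells lysed for […]; ATP in lysate read by luminescence kit, with protein measured by Bradford. At least triplicate; mean ± SD.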
# MDCK-MDR1 cells [2] = assay: Uptake of radiolabelled substrates into MDCK-MDR1 cells in DPBS with HEPES
# [3] = Bidirectional transepithelial transport of [3H]lopinavir across MDCK-MDR1 cells; type: in vitro ADME; settings: dog, MDCK-MDR1, 37 °C; for Papp A→B at 0.5 μCi/mL: MDCK-MDR1, pH 7.4, PappA-B; for Papp B→A at 0.5 μCi/mL: MDCK-MDR1, pH 7.4, PappB-A
# MDCK-MDR1 cells [4] = type: in vitro ADME
# MDCK-MDR1 cells [5] = system: MDCK-MDR1 cells
smiles,measurement,setting,value
"O=S(=O)(O)CCN1CCN(CCO)CC1 [HEPES, 4-(2-hydroxyethyl)-1-piperazineethanesulfonic acid]","elevation of ATP production, Set 2 compared to Set 1",[1],70%
N[C@@H](CCC(=O)O)C(=O)O [glutamic acid],elevation of uptake over the control,MDCK-MDR1 cells [2]; 15 mM HEPES,about 30%
same,elevation of uptake over the control,MDCK-MDR1 cells [2]; 25 mM HEPES,~45%
Cc1cccc(C)c1OCC(=O)N[C@@H](Cc1ccccc1)[C@@H](O)C[C@H](Cc1ccccc1)NC(=O)[C@H](C(C)C)N1CCCNC1=O [lopinavir],Papp A→B at 0.5 μCi/mL,[3]; 25 mM HEPES in DPBS,22.8 ± 1.03 ×10⁻⁶ cm/s
same,Papp A→B at 0.5 μCi/mL,[3]; Control (0 mM HEPES) in DPBS,30.2 ± 2.56 ×10⁻⁶ cm/s
same,Papp B→A at 0.5 μCi/mL,[3]; 25 mM HEPES in DPBS,165 ± 11.1 ×10⁻⁶ cm/s
same,Papp B→A at 0.5 μCi/mL,[3]; Control (0 mM HEPES) in DPBS,148 ± 7.92 ×10⁻⁶ cm/s
same,accumulation by Set 2 cells compared with Set 1 cells,"MDCK-MDR1 cells [4]; Set 2 grown with 20 mM HEPES, Set 1 without, 0, 15, 25 mM HEPES in DPBS",significantly less
same,accumulation by Set 2 cells compared to Set 1 cells,"MDCK-MDR1 cells [4]; in the presence of 1 μM or 2 μM unlabelled lopinavir, DPBS with 25 mM HEPES",higher accumulation
same,"elevation of accumulation, Set 2 versus Set 1 cells","MDCK-MDR1 cells [4]; in the presence of 5 μM unlabelled lopinavir, DPBS with 25 mM HEPES",not statistically different
same,accumulation into cells versus control (0 mM HEPES),MDCK-MDR1 cells [5],significant reduction
N[C@@H](Cc1ccccc1)C(=O)O [phenylalanine],change of uptake in the presence of HEPES,MDCK-MDR1 cells [2]; 15 and 25 mM HEPES,no significant change
CC(C)c1nc(CN(C)C(=O)N[C@H](C(=O)N[C@@H](Cc2ccccc2)C[C@H](O)[C@H](Cc2ccccc2)NC(=O)OCc2cncs2)C(C)C)cs1 [ritonavir],accumulation into cells versus control (0 mM HEPES),MDCK-MDR1 cells [5],significant reduction

# Source: PMC2849840 (Molecular pharmaceutics, 2010)
